Test results as given in ChEMBL document CHEMBL4813947, “New dual ATP-competitive inhibitors of bacterial DNA gyrase and topoisomerase IV active against ESKAPE pathogens” (Eur J Med Chem, 2021).
Values after ≈ are worked out from the molar mass of the structure shown.

Assays:
[1] = test system: human topoisomerase 2alpha; test: Selectivity ratio of IC50 for inhibition of human topoisomerase 2alpha to IC50 for inhibition of Escherichia coli topoisomerase IV; assay type: toxicity; details: read-out: Ratio IC50
[2] = Inhibition of Staphylococcus aureus topoisomerase assessed as reduction in relaxation of supercoiled pNO1 DNA measured after 30 mins by fluorescence assay
In short: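 Enzyme run per an earlier-reported procedure; IC50 fitted from seven inhibitor concentrations, mean of three independent measurements.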

Staphylococcus aureus [3] = test: Antibacterial activity against Staphylococcus aureus ATCC 29213 assessed as inhibition of bacterial growth by CLSI protocol based broth microdilution assay; assay type: functional
Staphylococcus aureus [4] = test: Antibacterial activity against methicillin-resistant Staphylococcus aureus ATCC 43300 assessed as inhibition of bacterial growth by CLSI protocol based broth microdilution assay; assay type: functional
In short: (§1)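 Minimum inhibitory concentration by standard serial broth microdilution following CLSI guidelines. Medium was MHBII broth (22 g/L powder: beef extract, casein acid hydrolysate, starch), with MHBII agar (14 g agar per L broth). Where noted, assayed without and with efflux pump substrate phenylalanine-arginine β-naphthylamide (PAβN).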

Enterococcus faecalis = test: Antibacterial activity against Enterococcus faecalis ATCC 29212 assessed as inhibition of bacterial growth by CLSI protocol based broth microdilution assay; assay type: functional
Pseudomonas aeruginosa [5] = test: Antibacterial activity against Pseudomonas aeruginosa ATCC 27853 assessed as inhibition of bacterial growth by CLSI protocol based broth microdilution assay; assay type: functional
Klebsiella pneumoniae = test: Antibacterial activity against Klebsiella pneumoniae ATCC 10031 assessed as inhibition of bacterial growth by CLSI protocol based broth microdilution assay; assay type: functional
Staphylococcus aureus [6] = test: Antibacterial activity against methicillin-resistant wild type Staphylococcus aureus ATCC 43300 assessed as inhibition of bacterial growth by CLSI protocol based broth microdilution assay; assay type: functional; in short: as §1
Staphylococcus aureus [7] = test: Antibacterial activity against vancomycin-resistant Staphylococcus aureus ATCC 700699 harboring GyrB R144I mutant assessed as inhibition of bacterial growth by CLSI protocol based broth microdilution assay; assay type: functional; in short: as §1
Staphylococcus aureus [8] = test: Antibacterial activity against vancomycin-resistant wild type Staphylococcus aureus ATCC 700699 assessed as inhibition of bacterial growth by CLSI protocol based broth microdilution assay; assay type: functional; in short: as §1
Escherichia coli [9] = test: Antibacterial activity against wild type Escherichia coli MG1655 assessed as inhibition of bacterial growth by CLSI protocol based broth microdilution assay; assay type: functional; in short: as §1
Escherichia coli [10] = test: Antibacterial activity against Escherichia coli MG1655 in presence of efflux pump inhibitor PAbetaN assessed as inhibition of bacterial growth by CLSI protocol based broth microdilution assay; assay type: functional
Acinetobacter baumannii = test: Antibacterial activity against clinical isolate ciprofloxacin resistance Acinetobacter baumannii ATCC BAA-1605 assessed as inhibition of bacterial growth by CLSI protocol based broth microdilution assay; assay type: functional; in short: as §1
Escherichia coli [11] = test: Antibacterial activity against Escherichia coli 20204 assessed as inhibition of bacterial growth by CLSI protocol based broth microdilution assay; assay type: functional
Escherichia coli [12] = test: Antibacterial activity against clinical isolate ciprofloxacin resistance Escherichia coli 31995 assessed as inhibition of bacterial growth by CLSI protocol based broth microdilution assay; assay type: functional; in short: as §1
Escherichia coli [13] = test: Antibacterial activity against clinical isolate ciprofloxacin resistance Escherichia coli 31859 assessed as inhibition of bacterial growth by CLSI protocol based broth microdilution assay; assay type: functional; in short: as §1
Pseudomonas aeruginosa [14] = test: Antibacterial activity against Pseudomonas aeruginosa 19488 assessed as inhibition of bacterial growth by CLSI protocol based broth microdilution assay; assay type: functional
[15] = target: DNA topoisomerase 2-alpha (Homo sapiens, UniProt P11388); test: Inhibition of human topoisomerase 2alpha assessed as reduction in relaxation of supercoiled DNA fluorescence-based microplate reader assay
In short: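 Human topoisomerase IIα, 1.5 U with 0.75 µg supercoiled pNO1 plasmid, 1 mM ATP, pH 7.5 Tris/MgCl2/NaCl/DTT buffer, 37 °C 30 min. Stopped with TF buffer pH 5.0, then triplex capture on immobilized biotinylated oligonucleotide 30 min at room temperature. Dye fluorescence read (ex 485/em 537 nm). IC50 from seven concentrations, mean of three runs; etoposide control.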

Staphylococcus aureus [16] = test: Ratio of MIC for methicillin-resistant Staphylococcus aureus ATCC 43300 harboring GyrB R144I mutant to MIC for methicillin-resistant wild type Staphylococcus aureus ATCC 43300; assay type: functional
Staphylococcus aureus [17] = test: Ratio of MIC for methicillin-resistant Staphylococcus aureus ATCC 43300 harboring GyrB T173A mutant to MIC for methicillin-resistant wild type Staphylococcus aureus ATCC 43300; assay type: functional
Staphylococcus aureus [18] = test: Ratio of MIC for vancomycin-resistant Staphylococcus aureus ATCC 700699 harboring GyrB […] mutant to MIC for vancomycin-resistant wild type Staphylococcus aureus ATCC 700699; assay type: functional
Escherichia coli [19] = test: Ratio of MIC for Escherichia coli MG1655 harboring GyrB R136C mutant in presence of efflux pump inhibitor PAbetaN to MIC for wild type Escherichia coli MG1655 in presence of efflux pump inhibitor PAbetaN; assay type: functional
[20] = test system: human topoisomerase 2alpha; test: Selectivity ratio of IC50 for inhibition of human topoisomerase 2alpha to IC50 for inhibition of Escherichia coli DNA gyrase; assay type: toxicity; details: read-out: Ratio IC50
HepG2 = test: Cytotoxicity against human HepG2 cells upto 100 uM by lactate dehydrogenase assay; assay type: cell-based
In short: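 HepG2 or MCF-7 cells grown in EMEM with 2 mM L-glutamine, penicillin/streptomycin, 10% FBS at 37 °C, 5% CO2; LDH release kit per manufacturer, test concentrations up to 100 µM.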

[21] = Ratio of genotoxicity in CHO-K1 cells by invitro micronucleus test to MIC for methicillin-resistant wild type Staphylococcus aureus ATCC 43300; assay type: toxicity, cell-based; details: hamster
[22] = Ratio of genotoxicity in CHO-K1 cells by invitro micronucleus test to MIC for vancomycin-resistant Staphylococcus aureus ATCC 700699; assay type: toxicity, cell-based; details: hamster
[23] = Ratio of genotoxicity in CHO-K1 cells in presence of rat liver S9 fraction by invitro micronucleus test to MIC for Enterococcus faecalis ATCC 29212; assay type: toxicity, cell-based; details: CHO-K1 cells with rat liver S9 fraction
[24] = Ratio of genotoxicity in CHO-K1 cells in presence of rat liver S9 fraction by invitro micronucleus test to MIC for methicillin-resistant wild type Staphylococcus aureus ATCC 43300; assay type: toxicity, cell-based; details: CHO-K1 cells with rat liver S9 fraction
[25] = Genotoxicity in CHO-K1 cells upto 16 uM by invitro micronucleus test; assay type: cell-based, Cricetulus griseus; details: chinese hamster
[26] = Drug metabolism in rat liver S9 fraction assessed as hydroxylated methyl-pyrrole moiety metabolite; assay type: ADME, subcellular
[27] = Drug metabolism in rat liver S9 fraction assessed as hydroxylated benzothiazole ring metabolite; assay type: ADME, subcellular
[28] = Drug metabolism in rat liver S9 fraction assessed as direct glucuronide conjugate; assay type: ADME, subcellular
DNA gyrase [29] = target: DNA gyrase (Escherichia coli, UniProt P0AES4+P0AES6); test: Inhibition of Escherichia coli DNA gyrase assessed as reduction in supercoiling of relaxed pNO1 DNA measured after 30 mins by fluorescence assay
DNA gyrase [30] = target: DNA gyrase (Staphylococcus aureus, UniProt P0A0K8+P20831); test: Inhibition of Staphylococcus aureus DNA gyrase assessed reduction in supercoiling of relaxed pNO1 DNA measured after 30 mins by fluorescence assay

Compound Cc1[nH]c(C(=O)Nc2nc3c(OCc4ccsc4)cc(C(=O)O)cc3s2)c(Cl)c1Cl has a selectivity ratio [1] of 13, an IC50 [2] of 84 nM and an MIC (Staphylococcus aureus [3]) of 0.25 µg/mL (≈ 0.518 µM). The MIC (Staphylococcus aureus [4]) was 0.0625 µg/mL (≈ 0.13 µM), the MIC (Enterococcus faecalis) was 0.0156 µg/mL (≈ 0.0323 µM) and the MIC (Pseudomonas aeruginosa [5]) was 2 µg/mL (≈ 4.15 µM). It also gave an MIC (Klebsiella pneumoniae) of 2 µg/mL (≈ 4.15 µM), an MIC (Staphylococcus aureus [6]) of 0.0625 µg/mL (≈ 0.13 µM) and an MIC (Staphylococcus aureus [7]) of 0.0625 µg/mL (≈ 0.13 µM). It also gave an MIC (Staphylococcus aureus [8]) of 0.0313 µg/mL (≈ 0.0649 µM), an MIC (Escherichia coli [9]) greater than 64 µg/mL and an MIC (Escherichia coli [10]) of 0.125 µg/mL. It also gave an MIC (Acinetobacter baumannii) of 0.5 µg/mL (≈ 1.04 µM), an MIC (Escherichia coli [11]) of 1 µg/mL (≈ 2.07 µM) and an MIC (Escherichia coli [12]) of 2 µg/mL (≈ 4.15 µM). For the same compound, the MIC (Escherichia coli [13]) was 2 µg/mL (≈ 4.15 µM), the MIC (Pseudomonas aeruginosa [14]) was 16 µg/mL (≈ 33.2 µM) and the INH [15] was 45 µM. It also gave a Ratio (Staphylococcus aureus [16]) of 4, a Ratio (Staphylococcus aureus [17]) of 2 and a Ratio (Staphylococcus aureus [18]) of 2. The Ratio (Escherichia coli [19]) was 8, the selectivity ratio [20] was 450 and the Activity (HepG2) was “Non-Toxic”. The selectivity ratio [21] was 123, the selectivity ratio [22] was 247 and the selectivity ratio [23] was 1920. The selectivity ratio [24] was 478, the Activity [25] was “Non-Toxic” and the Drug metabolism [26] was “Metabolite_Detected”. The Drug metabolism [27] was “Metabolite_Detected”, the Drug metabolism [28] was “Metabolite_Detected” and the IC50 (DNA gyrase [29]) was less than 10 nM. It also gave an IC50 (DNA gyrase [30]) of less than 10 nM.
